Laboratory results published in ChEMBL document CHEMBL5653622 (Oncotarget, 2016).
Activity calls are given as the source filed them. The rule behind the calls is not given here.

How the values were obtained:
[1] = target: Glycogen synthase kinase-3 beta (Homo sapiens) (UniProt P49841); experiment: Inhibition of human GSK3b assessed as remaining activity at 10 uM in presence of ATP by radiometric kinase assay relative to control
[2] = target: Serine/threonine-protein kinase STK11 (Homo sapiens) (UniProt Q15831); experiment: Inhibition of human LKB1 assessed as remaining activity at 10 uM in presence of ATP by radiometric kinase assay relative to control
HT-29 [3] = experiment: Induction of cell cycle arrest in etoposide induced human HT-29 cells assessed as decrease in accumulation of cells at G2/M phase at 1 to 5 uM incubated for 24 hrs by BrdU and PI staining based flow cytometry analysis; assay type: functional; conditions: dose 1-5 µM
Summary of the method: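 HT29 cells exposed for 24h, stained with bromodeoxyuridine and propidium iodide, and cell-cycle distribution measured by flow cytometry.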

Homo sapiens = species on record: Homo sapiens; experiment: Inhibition of human AMPK at 10 uM in presence of ATP by radiometric kinase assay relative to control
[4] = target: cAMP-dependent protein kinase (PKA) (Homo sapiens) (UniProt P22694+P17612+P22612); experiment: Inhibition of human PKA assessed as remaining activity at 10 uM in presence of ATP by radiometric kinase assay relative to control; assay type: protein assay
[5] = target: Mitogen-activated protein kinase 15 (Homo sapiens, UniProt Q8TD08); experiment: Inhibition of human ERK8 in presence of ATP by radiometric kinase assay
[6] = target: Serine/threonine-protein kinase BRSK2 (Homo sapiens) (UniProt Q8IWQ3); experiment: Inhibition of human BRSK2 assessed as remaining activity at 10 uM in presence of ATP by radiometric kinase assay relative to control
[7] = target: Serine/threonine-protein kinase TAO1 (Homo sapiens) (UniProt Q7L7X3); experiment: Inhibition of human TAO1 assessed as remaining activity at 10 uM in presence of ATP by radiometric kinase assay relative to control
[8] = target: Ribosomal protein S6 kinase alpha-3 (Homo sapiens, UniProt P51812); experiment: Inhibition of human RSK2 by FRET based Z-LYTE kinase assay
[9] = target: Dual specificity tyrosine-phosphorylation-regulated kinase 1A (Homo sapiens) (UniProt Q13627); experiment: Inhibition of human DYRK1A assessed as remaining activity at 10 uM in presence of ATP by radiometric kinase assay relative to control
[10] = target: Serine/threonine-protein kinase PAK 5 (Homo sapiens) (UniProt Q9P286); experiment: Inhibition of human PAK5 assessed as remaining activity at 10 uM in presence of ATP by radiometric kinase assay relative to control
[11] = target: Tau-tubulin kinase 1 (Homo sapiens) (UniProt Q5TCY1); experiment: Inhibition of human TTBK1 assessed as remaining activity at 10 uM in presence of ATP by radiometric kinase assay relative to control
Tau-tubulin kinase 1 (Homo sapiens), sequence (Q5TCY1 whole entry): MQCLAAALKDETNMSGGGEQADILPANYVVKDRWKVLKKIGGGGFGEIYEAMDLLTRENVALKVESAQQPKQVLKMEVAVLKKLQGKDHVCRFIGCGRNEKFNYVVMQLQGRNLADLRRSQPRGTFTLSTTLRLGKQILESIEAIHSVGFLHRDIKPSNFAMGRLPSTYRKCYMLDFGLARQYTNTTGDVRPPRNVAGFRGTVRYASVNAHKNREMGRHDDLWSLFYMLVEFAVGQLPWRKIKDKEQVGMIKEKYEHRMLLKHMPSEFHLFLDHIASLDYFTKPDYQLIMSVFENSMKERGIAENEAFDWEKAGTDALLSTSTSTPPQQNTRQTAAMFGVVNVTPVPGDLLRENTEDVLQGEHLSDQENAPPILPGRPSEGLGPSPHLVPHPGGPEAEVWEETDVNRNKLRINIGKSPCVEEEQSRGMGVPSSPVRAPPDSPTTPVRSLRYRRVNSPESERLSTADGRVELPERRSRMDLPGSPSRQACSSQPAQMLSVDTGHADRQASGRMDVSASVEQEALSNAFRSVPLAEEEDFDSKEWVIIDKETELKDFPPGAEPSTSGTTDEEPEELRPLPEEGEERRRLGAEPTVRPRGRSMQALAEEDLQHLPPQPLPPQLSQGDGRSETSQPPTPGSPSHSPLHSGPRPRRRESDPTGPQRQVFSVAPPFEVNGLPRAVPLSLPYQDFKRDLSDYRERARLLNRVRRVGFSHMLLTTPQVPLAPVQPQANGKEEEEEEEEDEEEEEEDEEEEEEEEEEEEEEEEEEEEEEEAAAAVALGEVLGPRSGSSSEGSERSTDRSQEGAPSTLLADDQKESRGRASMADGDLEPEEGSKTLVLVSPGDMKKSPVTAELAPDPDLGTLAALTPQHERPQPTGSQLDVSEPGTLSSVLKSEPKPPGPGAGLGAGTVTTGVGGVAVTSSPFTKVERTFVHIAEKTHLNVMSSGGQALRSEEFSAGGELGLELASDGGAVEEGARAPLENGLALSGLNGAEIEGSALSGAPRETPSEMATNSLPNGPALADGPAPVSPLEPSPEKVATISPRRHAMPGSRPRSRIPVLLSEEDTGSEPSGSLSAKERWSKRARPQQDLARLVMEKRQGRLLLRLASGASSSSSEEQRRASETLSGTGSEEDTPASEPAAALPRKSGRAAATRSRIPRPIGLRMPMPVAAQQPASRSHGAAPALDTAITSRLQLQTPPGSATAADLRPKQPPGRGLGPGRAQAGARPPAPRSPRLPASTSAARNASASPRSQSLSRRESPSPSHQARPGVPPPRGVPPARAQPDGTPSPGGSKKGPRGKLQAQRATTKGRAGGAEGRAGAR

HT-29 [12] = experiment: Induction of apoptosis in human HT-29 cells assessed as increased in cleaved PARP in presence of gemcitabine by Western blotting analysis; assay type: functional, cell-based
[13] = target: Aurora kinase A (Homo sapiens) (UniProt O14965); experiment: Inhibition of human AuroraA assessed as remaining activity at 10 uM in presence of ATP by radiometric kinase assay relative to control
[14] = target: Mitogen-activated protein kinase 14 (Homo sapiens) (UniProt Q16539); experiment: Inhibition of human p38a MAPK assessed as remaining activity at 10 uM in presence of ATP by radiometric kinase assay relative to control
[15] = target: RAC-beta serine/threonine-protein kinase (Homo sapiens) (UniProt P31751); experiment: Inhibition of human PKBb assessed as remaining activity at 10 uM in presence of ATP by radiometric kinase assay relative to control
RAC-beta serine/threonine-protein kinase (Homo sapiens), sequence (P31751 whole entry): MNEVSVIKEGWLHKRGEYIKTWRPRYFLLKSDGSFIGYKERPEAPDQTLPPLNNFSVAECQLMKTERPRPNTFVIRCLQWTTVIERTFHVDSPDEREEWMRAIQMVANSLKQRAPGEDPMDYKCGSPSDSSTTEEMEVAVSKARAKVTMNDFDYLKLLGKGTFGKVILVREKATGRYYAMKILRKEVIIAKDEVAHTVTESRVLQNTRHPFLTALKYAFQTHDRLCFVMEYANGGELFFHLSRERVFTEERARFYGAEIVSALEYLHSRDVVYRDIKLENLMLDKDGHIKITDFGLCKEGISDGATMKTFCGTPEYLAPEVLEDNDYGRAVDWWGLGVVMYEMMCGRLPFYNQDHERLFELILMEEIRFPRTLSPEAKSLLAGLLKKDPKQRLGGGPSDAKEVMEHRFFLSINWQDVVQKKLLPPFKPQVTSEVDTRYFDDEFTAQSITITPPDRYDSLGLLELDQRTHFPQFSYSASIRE

[16] = target: Homeodomain-interacting protein kinase 3 (Homo sapiens) (UniProt Q9H422); experiment: Inhibition of human HIPK3 assessed as remaining activity at 10 uM in presence of ATP by radiometric kinase assay relative to control
Homeodomain-interacting protein kinase 3 (Homo sapiens), sequence (Q9H422 whole entry, looked up): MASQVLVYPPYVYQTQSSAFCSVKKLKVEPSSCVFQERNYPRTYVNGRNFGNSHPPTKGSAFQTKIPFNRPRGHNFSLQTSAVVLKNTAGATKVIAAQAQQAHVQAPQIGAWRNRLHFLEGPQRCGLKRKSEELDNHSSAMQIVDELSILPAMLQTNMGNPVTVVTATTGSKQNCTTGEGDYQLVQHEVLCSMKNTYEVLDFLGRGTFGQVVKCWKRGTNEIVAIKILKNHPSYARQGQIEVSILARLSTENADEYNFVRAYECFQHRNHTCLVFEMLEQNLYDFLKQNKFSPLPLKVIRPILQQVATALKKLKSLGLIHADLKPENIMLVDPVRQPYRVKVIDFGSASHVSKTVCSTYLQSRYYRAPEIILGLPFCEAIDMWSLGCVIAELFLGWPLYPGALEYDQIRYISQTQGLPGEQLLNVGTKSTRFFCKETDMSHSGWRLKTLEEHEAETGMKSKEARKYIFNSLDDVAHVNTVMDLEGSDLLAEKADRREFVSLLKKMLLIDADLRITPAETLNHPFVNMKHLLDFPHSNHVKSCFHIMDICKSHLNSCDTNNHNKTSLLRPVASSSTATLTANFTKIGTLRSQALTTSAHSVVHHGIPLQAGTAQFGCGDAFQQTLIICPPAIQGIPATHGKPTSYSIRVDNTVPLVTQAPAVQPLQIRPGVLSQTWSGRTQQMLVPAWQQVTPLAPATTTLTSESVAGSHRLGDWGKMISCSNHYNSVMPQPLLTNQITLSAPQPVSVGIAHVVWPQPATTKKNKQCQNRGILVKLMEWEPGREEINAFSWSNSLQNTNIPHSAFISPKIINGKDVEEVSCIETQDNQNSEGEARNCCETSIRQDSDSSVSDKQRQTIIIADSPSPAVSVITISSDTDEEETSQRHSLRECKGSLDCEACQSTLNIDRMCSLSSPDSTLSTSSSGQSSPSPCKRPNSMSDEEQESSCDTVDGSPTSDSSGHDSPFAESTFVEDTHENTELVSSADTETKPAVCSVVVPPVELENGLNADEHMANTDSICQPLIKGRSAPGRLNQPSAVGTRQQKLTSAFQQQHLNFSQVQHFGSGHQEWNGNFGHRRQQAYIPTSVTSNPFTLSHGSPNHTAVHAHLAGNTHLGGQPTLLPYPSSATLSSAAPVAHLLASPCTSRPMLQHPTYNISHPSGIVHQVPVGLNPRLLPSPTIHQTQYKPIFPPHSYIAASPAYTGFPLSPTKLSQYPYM

[17] = Toxicity in Emu-Myc driven transgenic mouse transplant model of B-cell lymphoma assessed as change in body temperature at 150 mg/kg, po administered for 9 days; assay type: organism-based; conditions: in vivo, 216 h, time 9 day
[18] = target: Cyclin-dependent kinase 1 (Homo sapiens) (UniProt P06493); experiment: Inhibition of human CDK1 by DELFIA assay
[19] = target: Aurora kinase B (Homo sapiens) (UniProt Q96GD4); experiment: Inhibition of human AuroraB assessed as remaining activity at 10 uM in presence of ATP by radiometric kinase assay relative to control
[20] = target: Serine/threonine-protein kinase Sgk1 (Homo sapiens) (UniProt O00141); experiment: Inhibition of human SGK1 assessed as remaining activity at 10 uM in presence of ATP by radiometric kinase assay relative to control
[21] = target: Mitogen-activated protein kinase kinase kinase 9 (Homo sapiens) (UniProt P80192); experiment: Inhibition of human MLK1 assessed as remaining activity at 10 uM in presence of ATP by radiometric kinase assay relative to control
Mitogen-activated protein kinase kinase kinase 9 (Homo sapiens), sequence (P80192 whole entry, looked up): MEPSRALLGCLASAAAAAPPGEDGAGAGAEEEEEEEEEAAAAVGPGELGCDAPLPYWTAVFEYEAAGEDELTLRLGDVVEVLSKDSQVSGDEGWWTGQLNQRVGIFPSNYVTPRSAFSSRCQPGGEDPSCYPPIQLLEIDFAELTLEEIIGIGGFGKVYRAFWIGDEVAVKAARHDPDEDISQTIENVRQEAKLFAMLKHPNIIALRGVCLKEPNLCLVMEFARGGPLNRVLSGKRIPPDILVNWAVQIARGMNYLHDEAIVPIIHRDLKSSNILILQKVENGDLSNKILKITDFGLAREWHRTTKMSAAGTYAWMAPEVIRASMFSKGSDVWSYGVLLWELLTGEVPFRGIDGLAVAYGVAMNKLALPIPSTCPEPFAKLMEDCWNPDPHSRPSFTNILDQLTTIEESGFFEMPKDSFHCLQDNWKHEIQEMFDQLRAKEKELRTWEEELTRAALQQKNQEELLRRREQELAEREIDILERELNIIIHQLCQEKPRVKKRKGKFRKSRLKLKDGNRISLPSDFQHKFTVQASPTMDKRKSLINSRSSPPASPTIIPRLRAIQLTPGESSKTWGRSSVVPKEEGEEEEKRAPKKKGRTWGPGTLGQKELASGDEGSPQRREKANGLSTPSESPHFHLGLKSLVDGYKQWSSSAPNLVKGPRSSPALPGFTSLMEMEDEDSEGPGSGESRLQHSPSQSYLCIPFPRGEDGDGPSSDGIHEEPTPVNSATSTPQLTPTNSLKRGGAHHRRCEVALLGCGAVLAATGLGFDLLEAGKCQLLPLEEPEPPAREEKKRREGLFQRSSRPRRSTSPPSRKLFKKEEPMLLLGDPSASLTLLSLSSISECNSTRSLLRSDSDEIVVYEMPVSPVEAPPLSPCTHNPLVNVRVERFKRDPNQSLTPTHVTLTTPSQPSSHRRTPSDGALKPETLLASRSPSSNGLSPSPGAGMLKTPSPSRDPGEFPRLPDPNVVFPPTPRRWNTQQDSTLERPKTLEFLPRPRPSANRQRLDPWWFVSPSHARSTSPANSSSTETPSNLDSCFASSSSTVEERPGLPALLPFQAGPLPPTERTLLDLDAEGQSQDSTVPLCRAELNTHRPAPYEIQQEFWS

[22] = target: Mitogen-activated protein kinase 9 (Homo sapiens) (UniProt P45984); experiment: Inhibition of human JNK2 assessed as remaining activity at 10 uM in presence of ATP by radiometric kinase assay relative to control
[23] = target: MAP kinase-activated protein kinase 2 (Homo sapiens) (UniProt P49137); experiment: Inhibition of human MAPKAP-K2 assessed as remaining activity at 10 uM in presence of ATP by radiometric kinase assay relative to control
[24] = target: High affinity nerve growth factor receptor (Homo sapiens) (UniProt P04629); experiment: Inhibition of human TrkA assessed as remaining activity at 10 uM in presence of ATP by radiometric kinase assay relative to control
High affinity nerve growth factor receptor (Homo sapiens), sequence (P04629 33-796 limits assumed): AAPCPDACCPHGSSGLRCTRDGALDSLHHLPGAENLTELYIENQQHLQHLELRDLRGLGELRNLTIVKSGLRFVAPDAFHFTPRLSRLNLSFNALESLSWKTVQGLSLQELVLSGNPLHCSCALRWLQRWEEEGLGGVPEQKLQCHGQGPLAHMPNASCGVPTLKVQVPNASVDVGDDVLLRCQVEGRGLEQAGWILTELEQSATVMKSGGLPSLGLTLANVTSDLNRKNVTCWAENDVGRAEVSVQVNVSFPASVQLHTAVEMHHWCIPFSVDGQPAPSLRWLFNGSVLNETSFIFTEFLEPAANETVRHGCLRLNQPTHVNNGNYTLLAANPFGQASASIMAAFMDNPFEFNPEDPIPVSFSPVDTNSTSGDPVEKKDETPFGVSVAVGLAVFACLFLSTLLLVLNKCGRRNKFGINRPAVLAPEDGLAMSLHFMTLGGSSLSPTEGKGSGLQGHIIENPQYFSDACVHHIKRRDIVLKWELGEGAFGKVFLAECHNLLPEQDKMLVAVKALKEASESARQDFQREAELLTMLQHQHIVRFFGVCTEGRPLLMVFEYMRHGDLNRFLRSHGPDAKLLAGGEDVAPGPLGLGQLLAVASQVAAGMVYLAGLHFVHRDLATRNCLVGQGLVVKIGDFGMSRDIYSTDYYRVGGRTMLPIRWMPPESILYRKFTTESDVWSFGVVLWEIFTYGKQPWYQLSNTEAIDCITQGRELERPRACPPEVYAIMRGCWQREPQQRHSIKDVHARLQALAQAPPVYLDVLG

[25] = Half life in BALB/C mouse plasma at 10 mg/kg, po by LC/MS-MS analysis; assay type: ADME, organism-based
Summary of the method: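 Female BALB/c mice received a single bolus of 10mg/kg, either i.v. or p.o. The oral vehicle was DPTW (10% DMSO, 20% PEG400, 5% Tween 80, 65% water). Plasma and spleen homogenates were extracted with methanol containing internal standards. Drug levels were measured by LC/MS-MS, and pharmacokinetic parameters were calculated from the concentration-time profiles.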

[26] = target: Ephrin type-A receptor 4 (Homo sapiens) (UniProt P54764); experiment: Inhibition of human EPH-A4 assessed as remaining activity at 10 uM in presence of ATP by radiometric kinase assay relative to control
[27] = target: Serine/threonine-protein kinase 16 (Homo sapiens) (UniProt O75716); experiment: Inhibition of human MPSK1 assessed as remaining activity at 10 uM in presence of ATP by radiometric kinase assay relative to control
[28] = Toxicity in Emu-Myc driven transgenic mouse transplant model of B-cell lymphoma assessed as reduction in weight of the brachial/axillary lymph nodes at 150 mg/kg, po administered for 9 days; assay type: organism-based; conditions: in vivo, 216 h, time 9 day

- Activity [1]: 47%
- Activity [2]: 44%
- inhibition (Homo sapiens): 68%
- Activity [4]: 93%
- Activity [6]: 35%
- Activity [7]: 54%
- IC50 [8]: 361 nM
- Activity [9]: 41%
- Activity [10]: 70%
- Activity [11]: 82%
- Activity [13]: 75%
- Activity [14]: 120%
- Activity [15]: 100%
- Activity [16]: 124%
- IC50 [18]: 2440 nM
- Activity [19]: 26%
- Activity [20]: 87%
- Activity [21]: 75%
- Activity [22]: 107%
- Activity [23]: 94%
- Activity [24]: 31%
- half-life [25]: 2.85 h
- Activity [26]: 71%
- Activity [27]: 122%
Compound: N#Cc1cnc(Nc2cc(NC[C@H]3CNCCO3)c(C(F)(F)F)cn2)cn1 [SRA-737]
- Activity (HT-29 [3]): Active
- IC50 [5]: 130 nM
- Activity (HT-29 [12]): Active
- Activity [17]: Non-Toxic
- Activity [28]: Toxic
